Measurements published in ChEMBL document CHEMBL1955770, “Inhibition of S/G2 phase CDK4 reduces mitotic fidelity” (J Biol Chem, 2006).
Calls of active or inactive are those of the source. The calls are words filed in the database; no cut-off is given here.

What was measured:
[1] = Cell cycle arrest in human SK-MEL-13 cells assessed as accumulation at G2/M phase at 2 uM treated 1 hr and measured 12 hr post double hydroxyurea-synchrony release using propidium iodide staining by FACS analysis (reference value: 50 %); type: functional, cell-based
How it was run: (§1)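 SK-Mel-13 cells synchronized with 2 mM hydroxyurea, then treated with 2 μM CDK4 inhibitor or left untreated 1 h after release. Harvested at indicated times post-release, ethanol-fixed, propidium iodide/RNase stained, and DNA content read by FACS. Proportions of G1, S and G2/M cells derived with ModFit.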

HCT-116 [2] = assay: Cell cycle arrest in Rb-competent human HCT116 cells assessed as accumulation at S phase at 3 times IC90 after 24 hrs using BrdUrd staining by FACS analysis (Rvb =38 %); type: functional
A2058 [3] = assay: Cell cycle arrest in human A2058 cells assessed as accumulation at G2/M phase at 2 uM treated 1 hr and measured 8 hr post double hydroxyurea-synchrony release using propidium iodide staining by FACS analysis (reference value: 48 %); type: functional
[4] = Cell cycle arrest in human SK-MEL-13 cells assessed as accumulation at S phase at 2 uM treated 1 hr and measured 8 hr post double hydroxyurea-synchrony release using propidium iodide staining by FACS analysis (reference value: 74 %); type: functional, cell-based; how it was run: as §1
HeLa [5] = assay: Decrease in borealin protein expression in human HeLa cells at 2 uM measured 14 hr post thymidine-synchrony release by immunoblot analysis; type: functional, cell-based
How it was run: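 Synchronized HeLa cells given 2 μM CDK4 inhibitor in early S phase and harvested at set times post-release. Lysed in supplemented NETN buffer on ice for 20 min. Lysates run on SDS-PAGE and immunoblotted for survivin, borealin and other chromosomal passenger proteins, with ECL detection. Cyclin D3 served as loading control.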

A2058 [6] = assay: Cell cycle arrest in human A2058 cells assessed as time taken to reach peak mitosis at 2 uM treated 1 hr and post double hydroxyurea-synchrony release using propidium iodide staining by FACS analysis; type: functional
[7] = target: Hepatocyte growth factor receptor (Homo sapiens, UniProt P08581); assay: Inhibition of c-Met using fluorescent substrate by IMAP assay
How it was run: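 Run in-house using IMAP: phosphorylated fluorescent peptide substrate binds preferentially to immobilized metal beads, which quantifies kinase activity. ATP at 3× the Km of each enzyme.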

HeLa [8] = assay: Cell cycle arrest in synchronized human HeLa cells assessed as time required to reach anaphase/telophase at 2 uM by time-lapse microscopy (reference value: 78+/-51 mins); type: functional
HeLa [9] = assay: Cell cycle arrest in human HeLa cells assessed as accumulation at G1 phase at 2 uM treated 6 hr and measured 8 hr post double thymidine-synchrony release using propidium iodide staining by FACS analysis (reference value: 6 %); type: functional
[10] = target: Cyclin-dependent kinase 4 (Homo sapiens) (UniProt P11802); assay: Inhibition of CDK4-mediated Rb phosphorylation at ser 795 in human HCT116 cells at 3 times IC90 after 4 hrs by immunoblot analysis; type: cell-based; conditions: HCT-116
How it was run: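 Asynchronous HCT-116 cells (DMEM, 3 mM HEPES, 10% serum, 37 °C, 5% CO₂) were given increasing inhibitor doses for 4 or 24 h. Lysis in NETN with phosphatase and protease inhibitors, then SDS-PAGE, nitrocellulose transfer and immunoblot for phospho-Rb (Ser-795) with HRP secondary and chemiluminescence.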

HeLa [11] = assay: Induction of abberent mitosis in human HeLa cells expressing GFP-H2B assessed as micronuclei formation during interphase at 2 uM treated 1 hr and measured 24 hr post thymidine-synchrony release by time-lapse microscopy (reference value: 10%); type: functional
HeLa [12] = assay: Cell cycle arrest in human HeLa cells assessed as accumulation at G2/M phase at 2 uM treated 6 hr and measured 10 hr post double thymidine-synchrony release using propidium iodide staining by FACS analysis (reference value: 31 %); type: functional
How it was run: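 Cells harvested at set times post-release, fixed in 70% ethanol, stained with 5 μg/ml propidium iodide plus 0.5 mg/ml RNase A, and analysed by flow cytometry. Cell-cycle phase fractions calculated by ModFit.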

A2058 [13] = assay: Cell cycle arrest in human A2058 cells assessed as accumulation at G2/M phase at 2 uM treated 1 hr and measured 10 hr post double hydroxyurea-synchrony release using propidium iodide staining by FACS analysis (reference value: 65 %); type: functional
HeLa [14] = assay: Cell cycle arrest in Rb-deficient human HeLa cells assessed as accumulation at G1 phase at 2 uM after 24 hrs by FACS analysis; type: functional
How it was run: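 Ethanol-fixed cells stained with propidium iodide/RNase A, DNA content read by FACS, phase and sub-diploid fractions calculated with ModFit.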

NCI-H460 = assay: Toxicity in human H460a cells at IC50 after 3 days by MTT assay; type: cell-based; conditions: nci-h460, 72 h
HeLa [15] = assay: Induction of abberent mitosis in human HeLa cells assessed as lagging chromosomes at 2 uM treated 1 hr and measured 12 hr post thymidine-synchrony release by fluorescence microscopy
HeLa [16] = assay: Induction of abberent mitosis in human HeLa cells expressing GFP-H2B assessed as lagging chromosomes at astral side of spindle microtubules at 2 uM treated 1 hr and measured 12 hr post-thymidine release by time-lapse microscopy; type: functional, cell-based
HCT-116 [17] = assay: Toxicity in human HCT116 cells at 8 uM by MTT assay; type: cell-based; conditions: hct-116, 8 µM
[18] = target: Serine/threonine-protein kinase 17B (Homo sapiens) (UniProt O94768); assay: Inhibition of STK17B at 1 uM
[19] = target: Activated CDC42 kinase 1 (Homo sapiens) (UniProt Q07912); assay: Inhibition of ACK1 at 1 uM
How it was run: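 Competition binding screen across a kinase panel with compound at 1 μM. Read-out is % competition. Kinases not hit at this concentration were scored '<50'. No Kd was determined for hits.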

[20] = target: Proto-oncogene tyrosine-protein kinase Src (Homo sapiens, UniProt P12931); assay: Inhibition of SRC at 1 uM
[21] = target: Ephrin type-A receptor 3 (Homo sapiens) (UniProt P29320); assay: Inhibition of EPHA3 at 1 uM
[22] = target: Tyrosine-protein kinase FRK (Homo sapiens) (UniProt P42685); assay: Inhibition of FRK at 1 uM
[23] = target: Tyrosine-protein kinase HCK (Homo sapiens) (UniProt P08631); assay: Inhibition of HCK at 1 uM
[24] = target: Serine/threonine-protein kinase 10 (Homo sapiens) (UniProt O94804); assay: Inhibition of STK10 at 1 uM
[25] = target: Dual specificity protein kinase CLK1 (Homo sapiens) (UniProt P49759); assay: Inhibition of CLK1 at 1 uM
[26] = target: Serine/threonine-protein kinase Nek2 (Homo sapiens) (UniProt P51955); assay: Inhibition of NEK2 at 1 uM
[27] = target: Ephrin type-B receptor 4 (Homo sapiens) (UniProt P54760); assay: Inhibition of EPHB4 at 1 uM
[28] = target: Myotonin-protein kinase (Homo sapiens) (UniProt Q09013); assay: Inhibition of DMPK at 1 uM
[29] = target: Serine/threonine-protein kinase PLK4 (Homo sapiens) (UniProt O00444); assay: Inhibition of PLK4 at 1 uM

Sequence of Hepatocyte growth factor receptor (P08581 whole entry): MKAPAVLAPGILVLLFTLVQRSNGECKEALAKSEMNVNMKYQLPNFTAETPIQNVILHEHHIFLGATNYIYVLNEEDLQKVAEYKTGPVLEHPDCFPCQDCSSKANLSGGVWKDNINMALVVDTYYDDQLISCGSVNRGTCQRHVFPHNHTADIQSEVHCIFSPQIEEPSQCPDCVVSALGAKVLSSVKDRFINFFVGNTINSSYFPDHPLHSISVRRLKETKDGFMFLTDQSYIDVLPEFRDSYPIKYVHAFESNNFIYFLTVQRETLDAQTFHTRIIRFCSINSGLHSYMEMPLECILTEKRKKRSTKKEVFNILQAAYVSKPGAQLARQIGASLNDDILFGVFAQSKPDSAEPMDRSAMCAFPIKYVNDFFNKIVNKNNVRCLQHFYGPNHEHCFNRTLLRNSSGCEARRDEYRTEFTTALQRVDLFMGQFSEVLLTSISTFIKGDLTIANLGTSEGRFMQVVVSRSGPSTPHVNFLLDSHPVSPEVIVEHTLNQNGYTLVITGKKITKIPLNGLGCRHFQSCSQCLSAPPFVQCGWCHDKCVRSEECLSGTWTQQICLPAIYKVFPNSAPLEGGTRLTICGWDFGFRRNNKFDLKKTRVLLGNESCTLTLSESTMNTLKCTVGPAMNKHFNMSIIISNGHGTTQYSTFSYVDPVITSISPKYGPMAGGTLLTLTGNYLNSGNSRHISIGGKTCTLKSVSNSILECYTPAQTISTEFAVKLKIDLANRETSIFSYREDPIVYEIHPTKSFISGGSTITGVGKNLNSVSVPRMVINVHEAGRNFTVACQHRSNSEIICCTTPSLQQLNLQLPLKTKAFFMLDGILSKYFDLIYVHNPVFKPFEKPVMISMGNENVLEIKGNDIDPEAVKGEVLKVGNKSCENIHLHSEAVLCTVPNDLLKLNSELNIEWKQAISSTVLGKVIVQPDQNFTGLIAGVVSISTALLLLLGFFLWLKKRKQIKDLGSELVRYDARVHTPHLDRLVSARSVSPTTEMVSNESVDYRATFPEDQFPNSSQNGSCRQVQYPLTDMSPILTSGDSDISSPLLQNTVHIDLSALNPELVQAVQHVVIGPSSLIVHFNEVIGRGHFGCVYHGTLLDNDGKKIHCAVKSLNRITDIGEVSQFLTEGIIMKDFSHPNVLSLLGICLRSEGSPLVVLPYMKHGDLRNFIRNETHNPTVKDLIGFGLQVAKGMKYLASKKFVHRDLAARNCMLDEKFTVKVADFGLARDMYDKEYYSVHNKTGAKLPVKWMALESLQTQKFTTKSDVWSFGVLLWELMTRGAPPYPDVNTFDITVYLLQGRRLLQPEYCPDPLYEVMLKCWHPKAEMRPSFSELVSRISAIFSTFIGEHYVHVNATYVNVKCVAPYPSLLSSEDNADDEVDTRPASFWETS
Sequence of Cyclin-dependent kinase 4 (Homo sapiens) (P11802 whole entry): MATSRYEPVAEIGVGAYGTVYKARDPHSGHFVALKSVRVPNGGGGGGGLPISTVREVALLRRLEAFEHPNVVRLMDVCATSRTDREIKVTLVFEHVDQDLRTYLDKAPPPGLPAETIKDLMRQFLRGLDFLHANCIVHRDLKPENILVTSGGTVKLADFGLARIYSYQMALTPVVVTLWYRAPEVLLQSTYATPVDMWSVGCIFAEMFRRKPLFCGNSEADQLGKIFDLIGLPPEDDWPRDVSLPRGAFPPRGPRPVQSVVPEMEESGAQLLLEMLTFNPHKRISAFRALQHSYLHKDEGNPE
Sequence of Tyrosine-protein kinase FRK (Homo sapiens) (P42685 whole entry): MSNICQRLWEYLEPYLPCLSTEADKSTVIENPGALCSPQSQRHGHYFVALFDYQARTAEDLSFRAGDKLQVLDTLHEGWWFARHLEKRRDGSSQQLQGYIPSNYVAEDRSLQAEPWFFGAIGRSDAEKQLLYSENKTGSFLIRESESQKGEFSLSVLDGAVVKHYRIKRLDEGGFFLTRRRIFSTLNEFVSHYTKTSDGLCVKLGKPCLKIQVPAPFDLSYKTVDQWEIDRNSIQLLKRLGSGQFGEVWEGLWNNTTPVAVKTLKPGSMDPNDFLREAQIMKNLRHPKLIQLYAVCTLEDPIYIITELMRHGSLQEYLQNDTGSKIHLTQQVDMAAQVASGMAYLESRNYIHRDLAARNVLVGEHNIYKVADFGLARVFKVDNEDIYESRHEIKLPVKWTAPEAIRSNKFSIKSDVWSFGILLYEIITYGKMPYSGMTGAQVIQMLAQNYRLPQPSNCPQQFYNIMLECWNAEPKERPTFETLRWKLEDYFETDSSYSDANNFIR
Sequence of Ephrin type-B receptor 4 (Homo sapiens) (P54760 whole entry): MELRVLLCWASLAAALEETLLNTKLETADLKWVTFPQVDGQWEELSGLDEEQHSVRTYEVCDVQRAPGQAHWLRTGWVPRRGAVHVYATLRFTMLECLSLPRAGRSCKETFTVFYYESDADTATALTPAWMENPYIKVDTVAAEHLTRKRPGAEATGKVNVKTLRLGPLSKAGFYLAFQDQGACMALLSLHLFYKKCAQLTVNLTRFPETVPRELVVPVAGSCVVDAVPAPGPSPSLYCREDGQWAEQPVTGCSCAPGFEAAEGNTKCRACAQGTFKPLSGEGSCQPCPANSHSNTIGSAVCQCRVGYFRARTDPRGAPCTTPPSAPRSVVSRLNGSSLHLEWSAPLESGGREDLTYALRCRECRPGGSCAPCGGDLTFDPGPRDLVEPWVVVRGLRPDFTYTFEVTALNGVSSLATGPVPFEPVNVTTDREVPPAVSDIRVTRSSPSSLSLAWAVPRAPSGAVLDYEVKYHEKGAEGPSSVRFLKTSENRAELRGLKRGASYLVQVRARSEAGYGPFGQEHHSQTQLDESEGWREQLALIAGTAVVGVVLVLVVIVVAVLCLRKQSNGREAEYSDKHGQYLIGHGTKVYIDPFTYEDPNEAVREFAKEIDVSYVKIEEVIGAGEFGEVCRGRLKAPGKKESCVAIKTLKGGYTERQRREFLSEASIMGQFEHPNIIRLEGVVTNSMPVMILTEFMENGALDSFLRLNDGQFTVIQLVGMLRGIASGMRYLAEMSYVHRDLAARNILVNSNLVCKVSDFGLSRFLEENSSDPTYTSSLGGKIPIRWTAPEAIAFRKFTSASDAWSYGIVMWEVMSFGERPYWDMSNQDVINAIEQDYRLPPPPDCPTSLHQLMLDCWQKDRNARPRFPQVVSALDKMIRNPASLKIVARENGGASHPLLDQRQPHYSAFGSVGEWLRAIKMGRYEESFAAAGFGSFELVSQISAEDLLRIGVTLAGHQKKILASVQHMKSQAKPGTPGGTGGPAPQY
Sequence of Activated CDC42 kinase 1 (Homo sapiens) (Q07912 whole entry, looked up): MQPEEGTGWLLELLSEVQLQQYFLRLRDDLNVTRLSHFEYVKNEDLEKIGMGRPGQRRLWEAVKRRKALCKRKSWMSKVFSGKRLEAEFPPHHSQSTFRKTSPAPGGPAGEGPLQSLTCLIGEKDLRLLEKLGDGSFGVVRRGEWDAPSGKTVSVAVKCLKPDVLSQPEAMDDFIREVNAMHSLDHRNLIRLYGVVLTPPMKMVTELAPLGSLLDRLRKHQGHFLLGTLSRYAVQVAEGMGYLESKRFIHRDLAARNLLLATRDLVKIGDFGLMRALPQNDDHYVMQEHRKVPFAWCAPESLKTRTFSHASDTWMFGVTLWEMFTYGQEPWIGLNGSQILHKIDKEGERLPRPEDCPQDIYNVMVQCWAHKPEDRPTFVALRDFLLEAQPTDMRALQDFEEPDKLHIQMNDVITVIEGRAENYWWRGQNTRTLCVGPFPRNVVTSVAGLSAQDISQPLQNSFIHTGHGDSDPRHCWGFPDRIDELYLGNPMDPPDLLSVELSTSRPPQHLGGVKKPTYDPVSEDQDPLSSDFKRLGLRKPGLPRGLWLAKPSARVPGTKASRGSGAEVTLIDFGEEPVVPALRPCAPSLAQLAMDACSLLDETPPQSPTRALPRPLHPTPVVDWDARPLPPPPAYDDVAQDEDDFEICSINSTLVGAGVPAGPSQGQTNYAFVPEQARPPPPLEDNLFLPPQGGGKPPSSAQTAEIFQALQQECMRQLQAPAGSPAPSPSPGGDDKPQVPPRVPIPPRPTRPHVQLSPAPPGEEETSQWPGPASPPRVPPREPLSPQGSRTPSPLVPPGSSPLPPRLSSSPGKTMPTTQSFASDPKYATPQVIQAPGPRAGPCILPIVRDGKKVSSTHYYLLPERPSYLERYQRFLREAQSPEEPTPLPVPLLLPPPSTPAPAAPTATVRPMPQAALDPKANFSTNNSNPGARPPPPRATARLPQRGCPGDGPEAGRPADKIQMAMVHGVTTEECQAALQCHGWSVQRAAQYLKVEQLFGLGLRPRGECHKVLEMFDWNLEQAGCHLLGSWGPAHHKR
Sequence of Serine/threonine-protein kinase 17B (Homo sapiens) (O94768 whole entry): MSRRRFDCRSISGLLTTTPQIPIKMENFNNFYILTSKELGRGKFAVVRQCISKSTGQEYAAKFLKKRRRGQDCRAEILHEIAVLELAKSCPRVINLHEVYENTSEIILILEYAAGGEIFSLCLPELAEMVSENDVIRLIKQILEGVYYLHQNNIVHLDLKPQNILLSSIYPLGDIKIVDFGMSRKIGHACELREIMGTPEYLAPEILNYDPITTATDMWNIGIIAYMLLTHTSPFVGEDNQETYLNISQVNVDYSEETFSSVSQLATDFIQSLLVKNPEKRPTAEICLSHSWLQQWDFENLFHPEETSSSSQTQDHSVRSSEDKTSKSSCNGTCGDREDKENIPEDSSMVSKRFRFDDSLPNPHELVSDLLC
Sequence of Serine/threonine-protein kinase Nek2 (Homo sapiens) (P51955 whole entry): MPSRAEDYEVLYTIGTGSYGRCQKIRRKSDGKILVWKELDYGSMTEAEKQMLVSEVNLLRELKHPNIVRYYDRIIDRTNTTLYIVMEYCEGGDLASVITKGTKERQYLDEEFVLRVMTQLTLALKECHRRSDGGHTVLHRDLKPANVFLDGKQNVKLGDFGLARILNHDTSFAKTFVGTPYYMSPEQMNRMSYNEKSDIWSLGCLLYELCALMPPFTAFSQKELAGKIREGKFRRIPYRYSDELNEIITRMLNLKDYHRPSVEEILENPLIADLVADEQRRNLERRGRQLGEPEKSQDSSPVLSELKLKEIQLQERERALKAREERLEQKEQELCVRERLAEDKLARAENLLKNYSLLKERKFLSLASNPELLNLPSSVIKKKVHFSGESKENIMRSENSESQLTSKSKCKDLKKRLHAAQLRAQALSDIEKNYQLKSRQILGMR

Structure (SMILES) | Activity [1] [%] | Activity (HCT-116 [2]) [%] | Activity (A2058 [3]) [%] | Activity [4] [%] | Activity (HeLa [5]) | Time (A2058 [6]) [h] | IC50 [7] [µM] | Time (HeLa [8]) [min] | Activity (HeLa [9]) [%] | inhibition [10] | Activity (HeLa [11]) [%] | Activity (HeLa [12]) [%] | Activity (A2058 [13]) [%] | Activity (HeLa [14]) [%] | Activity (NCI-H460) | Activity (HeLa [15]) [%] | Activity (HeLa [16]) | Activity (HCT-116 [17]) | other results
COc1cccc(C(=O)c2sc(Nc3ccc(N4CCN(C(C)C)CC4)cc3)nc2N)c1 | 77 | 4 | 69 | 18 | Active | 10 | > 20 | 152 | 7 | Active | 30 | 43 | 57 | 49 | Toxic | 40 | Active | Toxic | –
CN1CCN(c2ccc(Nc3nc(N)c(C(=O)c4ccc5c(c4)OCCO5)s3)cc2)CC1 | 77 | 4 | 69 | 18 | Active | 10 | > 20 | 152 | 7 | Active | 30 | 43 | 57 | 49 | Toxic | 40 | Active | Toxic | inhibition [18]: < 50%; inhibition [19]: < 50%; inhibition [20]: < 50%; inhibition [21]: < 50%; inhibition [22]: < 50%; inhibition [23]: < 50%; inhibition [24]: < 50%; inhibition [25]: 100%; inhibition [26]: < 50%; inhibition [27]: < 50%; inhibition [28]: < 50%; inhibition [29]: < 50%
